Source: paper PMC9200056 (Chemical Science, 2022)
Non-standard residues stand in square brackets, D forms with d. *: point of attachment. 1Nal = N[C@@H](Cc1cccc2ccccc12)C(=O)O; ACC = NC(=O)Cc1cc(=O)oc2cc(N*)ccc12; Igl = N[C@H](C(=O)O)C1Cc2ccccc2C1; hArg = N=C(N)NCCCC[C@H](N)C(=O)O; Dab = NCC[C@H](N)C(=O)O; Cbz = O=C(OCc1ccccc1)*

What was measured:
Assay type in all cases: biochemical
[1] = target: APC (activated protein C) (Homo sapiens, UniProt P04070); experiment: Initial substrate screening; settings: for increase in activity on exchanging L-Nle(O-Bzl) (SMA4) at P3: initial screening, 1 μM substrate, relative to SMA4
Summary of the method: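 Plasma-derived human APC (thrombin–thrombomodulin-activated) was preincubated 15 min at 37 °C in Tris/NaCl/CaCl2 buffer, pH 7.4, then added to ACC substrates at 1 μM final. Final APC was 50–90 nM, chosen per substrate set. ACC release was read at 355/460 nm for 30 min. Rates (RFU s−1) came from the linear portion and were adjusted to equal enzyme activity; at least 2 repeats were averaged.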

[2] = target: T1, fXa (factor Xa) (Homo sapiens, UniProt P00742); experiment: Substrate kinetics
Summary of the method: (§1)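 Purified plasma-derived human enzymes were preincubated 15 min at 37 °C in Tris/NaCl/CaCl2 buffer, pH 7.4. They were added to eight serially diluted ACC substrate concentrations (4.68 nM–741 μM overall). ACC release was followed at 355/460 nm for 30 min at 37 °C to derive kcat, KM and kcat/KM; at least duplicate runs were averaged.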

[3] = target: T1, fXa (factor Xa); experiment: Initial substrate screening; settings: 1 μM substrate, relative to SMX15
Summary of the method: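 ACC fluorogenic substrates at 1 μM final, from 10 mM stocks diluted 100-fold in DMSO. fXa (7–100 nM, set per substrate for adequate signal) preincubated 15 min at 37 °C in 20 mM Tris, 150 mM NaCl, 5 mM CaCl2, pH 7.4. Hydrolysis read for 30 min at 37 °C (ex 355, em 460 nm). Linear-phase RFU s−1 normalised to equal enzyme activity, averaged over at least two repeats.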

[4] = target: T2, thrombin (Homo sapiens, UniProt P00734); experiment: Substrate kinetics; settings: ratio of kcat/KM values
Summary of the method: as §1

[5] = system: APC in human plasma; experiment: APC labeling by fluorescent ABP in human plasma; settings: EDTA plasma diluted 7.5 times, probe 20 μM, 60 min, 37 °C; SDS–PAGE
Summary of the method: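 Human plasma from EDTA-anticoagulated whole blood, diluted 7.5-fold in 20 mM Tris, 150 mM NaCl, 5 mM CaCl2, pH 7.4, mixed 1:1 with APC-directed Cy5 probe (1–20 μM), 60 min, 37 °C. SDS/DTT reduction at 95 °C for 5 min, then 12% SDS–PAGE and nitrocellulose blot. Chicken anti-protein C for 7 h, then Alexa 488 secondary. Cy5 imaged at 658 nm, antibody at 488 nm. At least 3 replicates.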

[6] = target: T2, thrombin; experiment: Inhibition kinetics; settings: ratio of kobs/I values
[7] = target: T1, fXa (factor Xa); experiment: Inhibition kinetics; settings: ratio of kobs/I values
[8] = system: thrombin in human plasma; experiment: Thrombin labeling by fluorescent ABP in human plasma; settings: EDTA plasma diluted 7.5 times, probe 20 μM, 60 min, 37 °C; SDS–PAGE
Summary of the method: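 Human plasma from EDTA-anticoagulated whole blood, diluted 7.5-fold in Tris/NaCl/5 mM CaCl2 buffer, pH 7.4, incubated 1:1 with thrombin-directed Cy7 probe (1–20 μM) for 60 min at 37 °C. Reduced in SDS/DTT at 95 °C, run on 12% SDS–PAGE and blotted. Sheep anti-fII for 7 h, then Alexa 680 secondary. Cy7 imaged at 784 nm, antibody at 658 nm. At least 3 replicates.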

Chain of APC (activated protein C) (P04070 212-461 limits assumed): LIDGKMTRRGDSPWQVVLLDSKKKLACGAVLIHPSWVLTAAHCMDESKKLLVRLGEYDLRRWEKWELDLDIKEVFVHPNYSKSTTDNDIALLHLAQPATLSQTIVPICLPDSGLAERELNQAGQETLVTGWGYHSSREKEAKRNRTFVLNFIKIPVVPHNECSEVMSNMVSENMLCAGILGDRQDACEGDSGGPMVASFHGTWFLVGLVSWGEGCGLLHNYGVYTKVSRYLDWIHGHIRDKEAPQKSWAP
Chain of APC (activated protein C) (P04070 43-197 partner limits assumed): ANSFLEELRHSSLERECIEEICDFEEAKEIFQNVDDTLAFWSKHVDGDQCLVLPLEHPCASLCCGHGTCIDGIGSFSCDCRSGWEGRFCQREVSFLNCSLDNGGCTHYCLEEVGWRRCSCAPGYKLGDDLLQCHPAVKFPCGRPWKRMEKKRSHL
T1 sequence (P00742 235-488 limits assumed): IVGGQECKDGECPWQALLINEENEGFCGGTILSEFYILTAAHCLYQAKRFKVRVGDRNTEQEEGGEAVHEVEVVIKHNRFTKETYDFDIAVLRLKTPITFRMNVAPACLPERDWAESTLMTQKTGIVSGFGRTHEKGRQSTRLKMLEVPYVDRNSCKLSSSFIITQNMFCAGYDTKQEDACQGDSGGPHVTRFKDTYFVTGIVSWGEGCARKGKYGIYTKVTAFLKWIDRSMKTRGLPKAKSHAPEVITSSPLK
T1 sequence (P00742 41-179 partner limits assumed): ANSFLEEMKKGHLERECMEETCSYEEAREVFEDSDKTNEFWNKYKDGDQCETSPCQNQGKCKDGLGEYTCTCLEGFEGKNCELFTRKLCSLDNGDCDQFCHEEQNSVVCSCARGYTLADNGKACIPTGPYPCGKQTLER

Ac-Lys-Dab(Z )-Lys(2-Cl-Z)-Arg-AC C [SMA1]
increase in activity on exchanging L-Nle(O-Bzl) (SMA4) at P3 [1]: 13 fold

Ac-M[hArg][1Nal]R-{ACC} (SMILES CSCC[C@H](NC(C)=O)C(=O)N[C@@H](CCCCNC(=N)N)C(=O)N[C@@H](Cc1cccc2ccccc12)C(=O)N[C@@H](CCCNC(=N)N)C(=O)Nc1ccc2c(CC(N)=O)cc(=O)oc2c1) [SMX61]
increase of the kcat/KM value on exchanging D-Pro at P4 (SMX15) for L-Met ([2]; fXa, relative to SMX15): 55%

Ac-Gln-hArg-1-Nal-Arg-AC C [SMX14]
change of overall activity on replacing D-Pro (SMX15) at P4 [3]: only a slight decrease in the overall activity

Ac-Arg(NO2)-hArg-1-Nal-Arg-AC C [SMX13]
change of overall activity on replacing D-Pro (SMX15) at P4 [3]: only a slight decrease in the overall activity

Ac–hCha–Cys(MeBzl)–Pip–Arg–ACC [SMII22]
kcat/KM selectivity for thrombin over APC [4]: 3383 fold
kcat/KM selectivity for thrombin over fXa [4]: 162 fold

Ac-Lys-Glu(Bzl)-Lys(2-Cl-Z)-Arg-AC C [SMA3]
increase in activity on exchanging L-Nle(O-Bzl) (SMA4) at P3 [1]: 5.5 fold

Ac-K[Dab](Cbz)[Igl]R-{ACC} (SMILES CC(=O)N[C@@H](CCCCN)C(=O)N[C@@H](CCNC(=O)OCc1ccccc1)C(=O)N[C@H](C(=O)N[C@@H](CCCNC(=N)N)C(=O)Nc1ccc2c(CC(N)=O)cc(=O)oc2c1)C1Cc2ccccc2C1) [SMA5]
cleaved more efficiently than the best natural substrate (SMA54) ([1]; relative to SMA54): approximately 50 fold

Cy5–6-Ahx–Lys–Dab(Z)–Lys–Arg^P(OPh)2 [P-SMA172]
off-target labeling in human plasma at 20 μM probe [5]: only minor additional labeling between 25 and 35 kDa

Ac-Lys-Agp-Lys(2-Cl-Z)-Arg-AC C [SMA2]
increase in activity on exchanging L-Nle(O-Bzl) (SMA4) at P3 [1]: 22 fold

Ac-[dP][hArg][1Nal]R-{ACC} (SMILES CC(=O)N1CCC[C@@H]1C(=O)N[C@@H](CCCCNC(=N)N)C(=O)N[C@@H](Cc1cccc2ccccc12)C(=O)N[C@@H](CCCNC(=N)N)C(=O)Nc1ccc2c(CC(N)=O)cc(=O)oc2c1) [SMX15]
times more hydrolyzed by fXa than by thrombin ([2]; ratio of kcat/KM values): 358 times

Ac–hCha–Cys(MeBzl)–Pip–Arg^P(OPh)2 [I-SMII22]
kobs/I selectivity: thrombin inhibition more rapid than APC [6]: 348 fold
kobs/I selectivity: thrombin inhibition more rapid than fXa [6]: 2087 fold

Cy3–6-Ahx–DPro–hArg–1-Nal–Arg^P(OPh)2 [P-SMX152]
inhibition of APC less efficient than fXa [7]: 75 fold

Cy7–6-Ahx–hCha–Cys(MeBzl)–Pip–Arg^P(OPh)2 [P-SMII222]
selectivity of thrombin labeling in human plasma at 20 μM probe [8]: selectivity was maintained with thrombin labeling
